Data on 2 compounds can be found in ChEMBL document CHEMBL1123325, “Isomer-dependent cytostatic activity of bis(1-aziridinyl)cyclophosphazenes” (1986).

Holding throughout (type): functional
In experiment [1] the test system is L1210. The experiment in a line: In vitro inhibition dose (cytostatic activity) in L1210 mouse leukemia cells.
For experiment [2], the system named is Mus musculus. The experiment in a line: Tested for percent median survival time of drug-treated mice over that of untreated control mice at dose of 40 mg/kg. A digest of the protocol: (§1)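 10^5 L1210 leukemia cells from in vitro suspension culture were injected into male (BALB/c × DBA/2)F1 (CDF1) mice as intraperitoneal leukemia. Dosing began 24 h later, with 5 mice per dose and 10 untreated controls. Survival times were recorded. The value is the median survival time of treated mice as a percent of untreated controls (T/C%), with 60-day long-term survivors noted.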

For experiment [3], the system named is Mus musculus. The experiment in a line: Compound was tested for percent median survival time of drug-treated mice over that of untreated control mice at dose of 35 mg/kg. The essentials: as §1
Experiment [4] concerns L1210. Put plainly: Tested in vivo for 50% lethal dose in L1210 mouse leukemia cells.
Experiment [5] deals with Mus musculus. Put plainly: Tested for percent median survival time of drug-treated mice over that of untreated control mice at dose of 200 mg/kg. A digest of the protocol:
as §1

Experiment [6] has as its system Mus musculus. Put plainly: Compound was tested for percent median survival time of drug-treated mice over that of untreated control mice at dose of 175 mg/kg. A digest of the protocol: as §1

Broadly, the T/C is the result in the treated group divided by that in the control group, in per cent. In general, LD50 refers to the dose at which mortality reaches 50%. A lower LD50 goes with greater toxicity. With `CNP1(N2CC2)=NP(N2CC2)(N2CC2)=NP(N2CC2)(N2CC2)=N1` (stereo not drawn), the ID50 with L1210 [1] was determined as 1.2e-06 M l-1. The T/C with Mus musculus [2] and in the experiment on Mus musculus [3] was 188% throughout. Moreover, the 50% lethal dose (LD50) in the experiment with L1210 [4] was 45 mg/kg.

For the compound `O=S1(N2CC2)=NP(N2CC2)(N2CC2)=NP(N2CC2)(N2CC2)=N1` (stereo not drawn), in the experiment with L1210 [1], the ID50 came out at 1.06e-05 M l-1. Further, the figures for the T/C with Mus musculus [5] and in the experiment on Mus musculus [6] were 163% and 188%, respectively. In addition, in the experiment on L1210 [4], the 50% lethal dose (LD50) worked out at 250 mg/kg.
